Results published in ChEMBL document CHEMBL3875197, “Design, synthesis and pharmacological evaluation of 4-hydroxyphenylglycine and 4-hydroxyphenylglycinol derivatives as GPR88 agonists” (Bioorg Med Chem, 2017).
Active and inactive are the calls of the source. The calls are words filed in the database; no cut-off is given here.

Biological target: T1, G protein-coupled receptor 88 (Homo sapiens, UniProt Q9GZN0)
Test: Agonist activity at PPLS-HA-tagged-GPR88 (unknown origin) expressed in CHO cells assessed as inhibition of forskolin-stimulated cAMP production measured after 30 mins by TR-FRET assay
Assay type: functional, cell-based

T1 sequence (Q9GZN0 whole entry): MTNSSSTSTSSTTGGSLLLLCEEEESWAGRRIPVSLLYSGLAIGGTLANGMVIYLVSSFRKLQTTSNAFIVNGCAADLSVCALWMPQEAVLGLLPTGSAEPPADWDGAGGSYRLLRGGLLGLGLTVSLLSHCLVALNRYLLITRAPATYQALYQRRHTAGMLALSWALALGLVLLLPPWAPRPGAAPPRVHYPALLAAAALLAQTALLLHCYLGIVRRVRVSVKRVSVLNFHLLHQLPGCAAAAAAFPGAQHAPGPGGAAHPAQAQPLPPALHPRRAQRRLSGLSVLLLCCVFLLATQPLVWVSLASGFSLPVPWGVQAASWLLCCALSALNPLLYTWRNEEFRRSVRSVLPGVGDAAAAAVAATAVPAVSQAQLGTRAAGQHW

| Structure (SMILES) | EC50 |
| --- | --- |
| CCCC(C)COc1ccc([C@H](CO)NC(=O)[C@@H](CC)c2ccccc2)cc1 (stereo not given in full) | 0.145 µM |
| CCCC(C)COc1ccc([C@@H](NC(=O)Cc2ccc(F)cc2)C(=O)OC)cc1 (stereo not given in full) | 5.86 µM |
| CCCC(C)COc1ccc([C@@H](NC(=O)Cc2ccc(C#N)cc2)C(=O)OC)cc1 (stereo not given in full) | > 10 µM |
| CCCC(C)COc1ccc([C@@H](NC(=O)Cc2ccc(C)cc2)C(=O)OC)cc1 (stereo not given in full) | 3.7 µM |
| CCCC(C)COc1ccc([C@H](CO)NC(=O)CCCc2ccccc2)cc1 (stereo not given in full) | 1.44 µM |
| CCCC(C)COc1ccc([C@H](CN=[N+]=[N-])NC(=O)[C@@H](C)c2ccccc2)cc1 (stereo not given in full) | 0.134 µM |
| CCCC(C)COc1ccc([C@@H](NC(=O)C(C)C2CCCCC2)C(=O)OC)cc1 (mixture of isomers) | > 10 µM |
| CCCC(C)COc1ccc([C@H](CO)NC(=O)CCc2ccccc2)cc1 (stereo not given in full) | 0.345 µM |
| CCCC(C)COc1ccc([C@@H](NC(=O)[C@@H](CC)c2ccccc2)C(=O)OC)cc1 (stereo not given in full) | 0.583 µM |
| CCCC(C)COc1ccc([C@@H](NC(=O)Cc2ccccc2F)C(=O)OC)cc1 (stereo not given in full) | 7.87 µM |
| CCCC(C)COc1ccc([C@@H](NC(=O)Cc2ccc(OC)cc2)C(=O)OC)cc1 (stereo not given in full) | 9.57 µM |
| CCCC(C)COc1ccc([C@@H](NC(=O)[C@@H](C)c2ccccc2)C(=O)O)cc1 (stereo not given in full) | > 10 µM |
| CCCC(C)COc1ccc([C@H](CO)NC(=O)Cc2ccccc2)cc1 (stereo not given in full) | 0.487 µM |
| CCCC(C)COc1ccc([C@@H](NC(=O)Cc2ccccc2)C(=O)OC)cc1 (stereo not given in full) | 2.63 µM |
| CCCC(C)COc1ccc([C@@H](NC(=O)Cc2cccc(F)c2)C(=O)OC)cc1 (stereo not given in full) | 3.91 µM |
| CCCC(C)COc1ccc([C@@H](NC(=O)[C@@H](C)c2ccccc2)C(=O)OC)cc1 (stereo not given in full) | 0.538 µM |

Biological target: T1, G protein-coupled receptor 88
Test: Agonist activity at PPLS-HA-tagged-GPR88 (unknown origin) expressed in CHO cells assessed as inhibition of forskolin-stimulated cAMP production at 1 uM measured after 30 mins by TR-FRET assay
Assay type: functional, cell-based
Outline: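 Stable PPLS-HA-GPR88 CHO cells lifted with versene, 4,000 cells/well in HBSS with 5 mM HEPES, 0.1% BSA and 0.5 mM IBMX (pH 7.4). Single 1 μM test compound plus forskolin (300 nM at 4× final), 30 min at RT. Eu-cAMP tracer and ULight-anti-cAMP added, TR-FRET read (ex 337 nm) after 1 h at RT. Activity expressed as percentage of reference-agonist TR-FRET signal.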

| Structure (SMILES) | agonist activity call |
| --- | --- |
| CCCC(C)COc1ccc([C@@H](NC(=O)[C@H](C)c2ccccc2)C(=O)OC)cc1 (stereo not given in full) | Active |
| CCCC(C)COc1ccc([C@@H](NC(=O)[C@@H](CC)c2ccccc2)C(=O)OC)cc1 (stereo not given in full) | Active |
| CCCC(C)COc1ccc([C@@H](NC(=O)Cc2ccccc2)C(=O)OC)cc1 (stereo not given in full) | Active |
| CCCC(C)COc1ccc([C@@H](NC(=O)[C@@H](C)c2ccccc2)C(=O)OC)cc1 (stereo not given in full) | Active |
